According to ChEMBL document CHEMBL1138743, “Discovery of novel heteroarylazoles that are metabotropic glutamate subtype 5 receptor antagonists with anxiolytic activity” (J Med Chem, 2004):

Key:
[1] = target: Metabotropic glutamate receptor 5 (Rattus norvegicus, UniProt P31424); test: Displacement of [3H]3-methoxy-5-(pyridin-2-ylethynyl)pyridine from glutamate 5 receptor of rat cortical membranes; format: cell membranes, Membrane
In short: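 Native mGlu5 in rat cortical membranes; displacement of bound [3H]-3-methoxy-5-(pyridin-2-ylethynyl)pyridine by test compound. Ki given as geometric mean with lower and upper limits and number of replicates.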

[2] = target: Metabotropic glutamate receptor 5 (Homo sapiens, UniProt P41594); test: Inhibitory concentration towards human glutamate receptor 5 in calcium flux assay; format: functional
In short: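 Ltk cells stably expressing human recombinant mGlu5; glutamate as agonist. Cytosolic Ca2+ changes read by fura-2 fluorescence in an automated format. IC50 given as geometric mean with limits and replicate number.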

[3] = Bioavailability in rat; format: ADME, organism-based; conditions: in vivo
In short: (§1)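 Sprague-Dawley rats given 2 mg/kg iv (n = 2/group) and 10 mg/kg po (n = 3/group). Clearance, volume of distribution, half-life and oral bioavailability derived from plasma concentration profiles.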

[4] = Volume of distribution in rat; format: ADME, organism-based; conditions: in vivo; in short: as §1
[5] = Half life in rat; format: ADME; conditions: in vivo; in short: as §1
[6] = Maximum concentration in rat when administered at 10 mg/kg perorally; format: ADME, organism-based; set-up: dose 10 mg/kg, route oral; conditions: in vivo, po
In short: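 Sprague-Dawley rats dosed 10 mg/kg po (n = 3/group); maximum plasma concentration recorded.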

[7] = Plasma clearance in rat; format: ADME, organism-based; conditions: read-out: Clp; in short: as §1
[8] = tested on: Rattus norvegicus; test: In vivo receptor occupancy was determined in rats administered intraperitoneally after 1 hr; format: functional; conditions: ip
[9] = tested on: Rattus norvegicus; test: Blockage of fear-conditioning in rats determined in the fear-potentiated startle (FPS) model of anxiety administered perorally after 1 hr; format: functional; conditions: po
In short: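 Fear-potentiated startle in Wistar rats (n = 8/group), acute oral dosing, tested 1 h after administration. Startle amplitude compared in dark versus light; ED50 for blocking fear expression.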

[10] = Brain level after 1 hr following 10 mg/kg dose administered intraperitoneally; format: ADME, organism-based; set-up: dose 10 mg/kg, route intraperitoneal; conditions: rat, ip
In short: (§2)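 Rats given 10 mg/kg ip; plasma and brain concentrations measured at 1 h after dosing.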

[11] = tested on: Rattus norvegicus; test: In vivo receptor occupancy was determined in rats administered perorally after 30 min; format: functional; conditions: po, 0.5 h
[12] = Plasma level after 1 hr following 10 mg/kg dose administered intraperitoneally; format: ADME, organism-based; set-up: dose 10 mg/kg, route intraperitoneal; conditions: rat, ip, read-out: Plasma Level; in short: as §2
[13] = tested on: Rattus norvegicus; test: In vivo receptor occupancy was determined in rats administered perorally after 2 hr; format: functional; conditions: po
In short: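 Sprague-Dawley rats dosed orally (n = 5–7/group); tail-vein radioligand given at Tmax, 2 h post-dose. Animals killed 1 min later and brain-bound tracer quantified. Occupancy ED50 from dose–response.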

[14] = Plasma level after 1 hr following 3 mg/kg dose administered intraperitoneally; format: ADME, organism-based; set-up: dose 3 mg/kg, route intraperitoneal; conditions: rat, ip, read-out: Plasma Level
In short: (§3)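 Rats given 3 mg/kg ip; plasma and brain concentrations measured at 1 h after dosing.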

[15] = Brain level after 1 hr following 3 mg/kg dose administered intraperitoneally; format: ADME, organism-based; set-up: dose 3 mg/kg, route intraperitoneal; conditions: rat, ip; in short: as §3

Metabotropic glutamate receptor 5 (Rattus norvegicus, UniProt P31424), sequence (P31424 whole entry): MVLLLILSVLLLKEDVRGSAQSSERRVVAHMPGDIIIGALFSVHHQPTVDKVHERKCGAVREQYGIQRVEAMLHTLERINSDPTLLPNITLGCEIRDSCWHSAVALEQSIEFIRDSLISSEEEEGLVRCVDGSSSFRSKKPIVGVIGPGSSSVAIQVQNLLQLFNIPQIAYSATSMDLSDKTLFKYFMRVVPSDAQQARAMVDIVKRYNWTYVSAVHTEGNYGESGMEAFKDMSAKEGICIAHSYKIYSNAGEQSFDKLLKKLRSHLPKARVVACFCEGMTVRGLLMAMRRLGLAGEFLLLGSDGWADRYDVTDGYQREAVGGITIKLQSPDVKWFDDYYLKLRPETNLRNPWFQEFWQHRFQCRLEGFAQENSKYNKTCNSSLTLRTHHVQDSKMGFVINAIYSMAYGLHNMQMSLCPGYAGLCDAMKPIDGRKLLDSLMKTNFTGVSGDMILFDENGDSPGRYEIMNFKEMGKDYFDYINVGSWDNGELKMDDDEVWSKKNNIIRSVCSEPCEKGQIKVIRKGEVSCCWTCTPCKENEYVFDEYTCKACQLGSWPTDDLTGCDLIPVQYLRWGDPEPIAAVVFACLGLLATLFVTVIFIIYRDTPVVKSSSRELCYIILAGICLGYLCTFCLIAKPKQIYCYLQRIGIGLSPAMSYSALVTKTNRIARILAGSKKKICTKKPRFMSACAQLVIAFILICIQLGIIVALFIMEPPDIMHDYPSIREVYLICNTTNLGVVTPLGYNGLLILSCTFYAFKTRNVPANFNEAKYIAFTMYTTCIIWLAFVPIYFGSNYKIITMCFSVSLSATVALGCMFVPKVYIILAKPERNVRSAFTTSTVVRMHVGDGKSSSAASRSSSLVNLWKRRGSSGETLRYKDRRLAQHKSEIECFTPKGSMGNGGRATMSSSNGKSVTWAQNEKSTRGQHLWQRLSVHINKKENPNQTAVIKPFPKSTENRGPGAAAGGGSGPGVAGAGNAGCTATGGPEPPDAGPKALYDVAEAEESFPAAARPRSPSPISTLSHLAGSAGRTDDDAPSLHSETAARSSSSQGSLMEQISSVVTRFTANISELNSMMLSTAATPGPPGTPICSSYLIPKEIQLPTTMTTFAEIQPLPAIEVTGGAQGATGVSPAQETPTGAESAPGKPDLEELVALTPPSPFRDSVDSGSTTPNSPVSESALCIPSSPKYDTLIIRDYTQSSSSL
Metabotropic glutamate receptor 5 (Homo sapiens, UniProt P41594), sequence (P41594 whole entry): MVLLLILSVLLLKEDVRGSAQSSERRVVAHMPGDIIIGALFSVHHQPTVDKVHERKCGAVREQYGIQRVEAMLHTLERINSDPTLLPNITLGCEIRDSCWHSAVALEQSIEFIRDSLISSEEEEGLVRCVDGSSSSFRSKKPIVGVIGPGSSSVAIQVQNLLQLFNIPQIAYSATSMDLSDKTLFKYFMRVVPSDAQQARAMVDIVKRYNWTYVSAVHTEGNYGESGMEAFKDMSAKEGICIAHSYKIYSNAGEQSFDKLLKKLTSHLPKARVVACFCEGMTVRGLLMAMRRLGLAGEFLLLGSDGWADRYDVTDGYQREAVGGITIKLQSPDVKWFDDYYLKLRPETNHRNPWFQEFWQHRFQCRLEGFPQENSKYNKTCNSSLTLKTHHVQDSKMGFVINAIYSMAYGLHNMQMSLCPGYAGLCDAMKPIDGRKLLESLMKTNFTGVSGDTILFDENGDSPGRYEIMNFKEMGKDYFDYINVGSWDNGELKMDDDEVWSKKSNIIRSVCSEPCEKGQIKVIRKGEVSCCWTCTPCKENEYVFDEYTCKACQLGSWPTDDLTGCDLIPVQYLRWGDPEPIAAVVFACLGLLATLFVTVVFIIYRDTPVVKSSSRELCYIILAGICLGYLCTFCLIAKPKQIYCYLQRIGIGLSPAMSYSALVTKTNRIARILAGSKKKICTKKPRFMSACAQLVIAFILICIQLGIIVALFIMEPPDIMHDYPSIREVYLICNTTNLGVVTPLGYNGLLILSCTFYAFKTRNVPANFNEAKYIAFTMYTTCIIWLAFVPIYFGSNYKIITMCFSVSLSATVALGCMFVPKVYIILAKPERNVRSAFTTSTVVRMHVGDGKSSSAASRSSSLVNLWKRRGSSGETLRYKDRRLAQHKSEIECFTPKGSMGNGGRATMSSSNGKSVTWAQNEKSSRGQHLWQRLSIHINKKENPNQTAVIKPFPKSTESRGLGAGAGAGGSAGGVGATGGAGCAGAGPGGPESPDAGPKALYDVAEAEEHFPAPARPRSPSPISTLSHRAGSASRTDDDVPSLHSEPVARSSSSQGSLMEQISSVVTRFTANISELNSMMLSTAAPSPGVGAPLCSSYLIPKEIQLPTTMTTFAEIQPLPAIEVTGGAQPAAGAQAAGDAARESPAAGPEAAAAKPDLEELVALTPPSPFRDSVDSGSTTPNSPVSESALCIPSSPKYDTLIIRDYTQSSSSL

Row | Ki [1] [nM] | IC50 [2] [nM] | Cmax [6] [nM] | clearance [7] [mL/min/kg] | Structure (SMILES) | further results
1 | > 600 | 4620 | – | – | N#Cc1cccc(-c2ccn(-c3ccccn3)c2)c1 | –
2 | > 630 | > 10000 | – | – | N#Cc1cccc(-c2cn(-c3ccccn3)nn2)c1 | –
3 | > 600 | 690 | – | – | N#Cc1cccc(-n2cnc(-c3ccccn3)n2)c1 | –
4 | > 600 | 1150 | – | – | N#Cc1cccc(-n2cnc(-c3ccccn3)c2)c1 | –
5 | 250 | 140 | 1200 | 9.7 | N#Cc1cccc(-n2cc(-c3ccccn3)cn2)c1 | bioavailability [3]: 3%; Vd [4]: 3.7 L/kg; half-life [5]: 5.5 h
6 | 200 | 210 | 2700 | 15.1 | N#Cc1cccc(-c2cnn(-c3ccccn3)n2)c1 | bioavailability [3]: 13%; Vd [4]: 1 L/kg; half-life [5]: 1.7 h
7 | 450 | 270 | – | – | N#Cc1cccc(-c2nnn(-c3ccccn3)n2)c1 | –
8 | > 600 | 190 | 900 | 32.5 | N#Cc1cccc(-n2ccc(-c3ccccn3)c2)c1 | bioavailability [3]: 4%; Vd [4]: 3.6 L/kg; half-life [5]: 1.7 h
9 | 190 | 70 | 5800 | 32.9 | N#Cc1cccc(-n2nnc(-c3ccccn3)n2)c1 | ED50 [8]: 3 mg/kg; ED50 [9]: 5.4 mg/kg; concentration at 1 h [10]: 15300 nM; ED50 [11]: 3 mg/kg; concentration at 1 h [12]: 10500 nM
10 | 300 | 80 | 600 | 15.7 | N#Cc1cccc(-n2ncc(-c3ccccn3)n2)c1 | bioavailability [3]: 3%; Vd [4]: 1.1 L/kg; half-life [5]: 2.5 h
11 | > 600 | 6150 | – | – | N#Cc1cccc(-c2ncn(-c3ccccn3)n2)c1 | –
12 | > 600 | 980 | – | – | N#Cc1cccc(-n2cc(-c3ccccn3)nn2)c1 | –
13 | 530 | 440 | – | – | N#Cc1cccc(-n2ccc(-c3ccccn3)n2)c1 | –
14 | 10 | 4 | 2500 | 16.9 | N#Cc1cc(F)cc(-n2nnc(-c3ccccn3)n2)c1 | bioavailability [3]: 26%; ED50 [8]: 1.3 mg/kg; Vd [4]: 1.1 L/kg; ED50 [13]: 3.6 mg/kg; concentration at 1 h [14]: 2700 nM; concentration at 1 h [15]: 2400 nM
15 | > 630 | 890 | – | – | N#Cc1cccc(-c2cnn(-c3ccccn3)c2)c1 | –
16 | > 600 | 3600 | – | – | N#Cc1cccc(-c2ccn(-c3ccccn3)n2)c1 | –
17 | 490 | – | – | – | N#Cc1cccc(-c2nc(-c3ccccn3)no2)c1 | –
18 | > 600 | > 10000 | – | – | N#Cc1cccc(-c2cn(-c3ccccn3)cn2)c1 | –
